From ChEMBL document CHEMBL1157813, “Novel irreversible fluorescent probes targeting the 18 kDa translocator protein: synthesis and biological characterization” (J Med Chem, 2010)
Activity calls are given as the source filed them. No cut-off for these calls is given here.

Columns and labels:
[1] = molecular target: Translocator protein (Rattus norvegicus) (UniProt P16257); assay: Displacement of [3H]Ro5-4864 from TSPO in rat kidney mitochondrial membrane after 180 mins; assay type: cell membranes
Summary of the method: (§1)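 Rat kidney membranes preincubated with ligand (1 nM to 1 μM) for 0, 10, 30, 60, 90 or 180 min in binding buffer. Stopped with ice-cold 50 mM Tris/HCl pH 7.4, centrifuged 13000g 15 min at 4 °C, pellets washed twice. Residual [3H]Ro 5-4864 binding then measured at 65 μg protein/tube. ln B/B0 plotted against time. Kd and K2 taken from a 1/Kobs vs 1/[D] plot. Duplicates, three experiments.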

[2] = molecular target: Translocator protein (Rattus norvegicus) (UniProt P16257); assay: Displacement of [3H]Ro5-4864 from TSPO in rat kidney mitochondrial membrane at 1 to 1000 nM; assay type: cell membranes; settings: TDE = time-dependent effect; summary of the method: as §1
Translocator protein [3] = molecular target: T1, Translocator protein (Rattus norvegicus, UniProt P16257); assay: Irreversible binding affinity to TSPO in rat kidney mitochondrial membrane; assay type: cell membranes; summary of the method: as §1
Translocator protein [4] = molecular target: T1, Translocator protein; assay: Displacement of [3H]Ro5-4864 from TSPO in rat kidney mitochondrial membrane; assay type: cell membranes
Summary of the method: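 IC50 and Ki taken from displacement curves. Bound radioactivity expressed as percent of specific binding. Triplicate determinations pooled from three independent experiments.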

[5] = molecular target: Translocator protein (Homo sapiens) (UniProt P30536); assay: Irreversible binding affinity to TSPO in human U87MG cells at 100 to 500 nM after 20 mins in presence of 10 uM Ro5-4864; assay type: cell-based; settings: U-87MG ATCC
Summary of the method: (§2)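 U87MG cells grown in RPMI 1640 with 10% FBS, seeded at 4 × 10^4 cells/well for 24 h. Some wells pretreated with 10 μM Ro 5-4864, then given probe (100, 250, 500 nM) for 20 or 90 min at 37 °C, 5% CO2. Four washes in medium with cysteine, then PBS. Fluorescence read at Ex 485/Em 535 nm. Mean ± SEM, at least three experiments in duplicate.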

[6] = molecular target: Translocator protein (Homo sapiens) (UniProt P30536); assay: Irreversible binding affinity to TSPO in human U87MG cells at 100 to 500 nM after 90 mins in presence of 10 uM Ro5-4864; assay type: cell-based; settings: U-87MG ATCC; summary of the method: as §2

T1 sequence (P16257 whole entry, looked up): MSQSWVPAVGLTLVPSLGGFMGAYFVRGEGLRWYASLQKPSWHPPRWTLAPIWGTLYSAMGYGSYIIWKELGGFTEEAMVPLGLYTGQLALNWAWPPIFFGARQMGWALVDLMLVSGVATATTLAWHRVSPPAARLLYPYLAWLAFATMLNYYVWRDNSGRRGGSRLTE
Translocator protein (Rattus norvegicus), sequence (P16257 whole entry, looked up): as above
Translocator protein (Homo sapiens), sequence (P30536 whole entry): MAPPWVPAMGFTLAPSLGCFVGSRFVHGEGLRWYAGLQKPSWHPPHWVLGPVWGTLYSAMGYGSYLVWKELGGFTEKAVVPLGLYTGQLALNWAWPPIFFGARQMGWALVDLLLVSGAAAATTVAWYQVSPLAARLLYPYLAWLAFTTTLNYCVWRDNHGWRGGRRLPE

| Activity [1] | Activity [2] | Kd (Translocator protein [3]) | IC50 (Translocator protein [4]) | Ki (Translocator protein [4]) | Activity [5] | Activity [6] | Compound |
| --- | --- | --- | --- | --- | --- | --- | --- |
| Dose-dependent effect | tde | 5.07 nM | 59.7 nM | 49.5 nM | – | – | CCCCCCN(CCCCCC)C(=O)C(=O)c1c(-c2ccccc2)[nH]c2ccc(N=C=S)cc12 |
| Dose-dependent effect | tde | 8.31 nM | 42.2 nM | 37.6 nM | inactive | Active | O=C(NCCCCCCNc1ccc([N+](=O)[O-])c2nonc12)C(=O)c1c(-c2ccccc2)[nH]c2ccc(N=C=S)cc12 |
| Dose-dependent effect | tde | 3.17 nM | 45.6 nM | 37.9 nM | – | – | CCCN(CCC)C(=O)C(=O)c1c(-c2ccccc2)[nH]c2ccc(N=C=S)cc12 |
